According to ChEMBL document CHEMBL1781961, “Synthesis and in vitro antibacterial activity of 7-(3-alkoxyimino-4-amino-4-methylpiperidin-1-yl) fluoroquinolone derivatives” (Eur J Med Chem, 2011):
Converted amounts (≈) assume the structure as drawn.

Key:
Streptococcus pneumoniae = assay: Antibacterial activity against 10^4 CFU Streptococcus pneumoniae 08-4 after 18 hrs by CLSI agar dilution method; format: functional; settings: 08-4, 18 h
Pseudomonas aeruginosa [1] = assay: Antibacterial activity against 10^4 CFU Pseudomonas aeruginosa 09-32 after 18 hrs by CLSI agar dilution method; format: functional; settings: 09-32, 18 h
Enterococcus faecium [2] = assay: Antibacterial activity against 10^4 CFU Enterococcus faecium 06-7 after 18 hrs by CLSI agar dilution method; format: functional; settings: 06-7, 18 h
Klebsiella pneumoniae [3] = assay: Antibacterial activity against 10^4 CFU Klebsiella pneumoniae 09-23 after 18 hrs by CLSI agar dilution method; format: functional; settings: 09-23, 18 h
Escherichia coli [4] = assay: Antibacterial activity against 10^4 CFU Escherichia coli 08-21 after 18 hrs by CLSI agar dilution method; format: functional; settings: 08-21, 18 h
Klebsiella pneumoniae [5] = assay: Antibacterial activity against 10^4 CFU Klebsiella pneumoniae 09-22 after 18 hrs by CLSI agar dilution method; format: functional; settings: 09-22, 18 h
Enterococcus faecalis [6] = assay: Antibacterial activity against 10^4 CFU Enterococcus faecalis 08-12 after 18 hrs by CLSI agar dilution method; format: functional; settings: 08-12, 18 h
Staphylococcus aureus [7] = assay: Antibacterial activity against 10^4 CFU methicillin-sensitive Staphylococcus aureus 08-1 after 18 hrs by CLSI agar dilution method; format: functional; settings: 08-1, 18 h
[8] = tested on: Staphylococcus epidermidis; assay: Antibacterial activity against 10^4 CFU methicillin-resistant Staphylococcus epidermidis 09-2 after 18 hrs by CLSI agar dilution method; format: functional; settings: 09-2, 18 h
Enterococcus faecalis [9] = assay: Antibacterial activity against 10^4 CFU Enterococcus faecalis 08-10 after 18 hrs by CLSI agar dilution method; format: functional; settings: 08-10, 18 h
Escherichia coli [10] = assay: Antibacterial activity against 10^4 CFU Escherichia coli ATCC 25922 after 18 hrs by CLSI agar dilution method; format: functional; settings: ATCC 25922, 18 h
[11] = Cytotoxicity against MDCK cells after 48 hrs by CPE assay; format: cell-based, Canis lupus familiaris; settings: dog
Outline: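 MDCK cells kept in Minimum Essential Medium with Earle's salt plus 10% fetal bovine serum at 37 °C, 5% CO₂. […] Medium then replaced by assay medium with or without compound. After 48 h exposure, viability read by CPE assay. CC₅₀ calculated by Reed–Muench analysis.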

Pseudomonas aeruginosa [12] = assay: Antibacterial activity against 10^4 CFU Pseudomonas aeruginosa ATCC 27853 after 18 hrs by CLSI agar dilution method; format: functional; settings: ATCC 27853, 18 h
[13] = tested on: Staphylococcus epidermidis; assay: Antibacterial activity against 10^4 CFU methicillin-sensitive Staphylococcus epidermidis 09-6 after 18 hrs by CLSI agar dilution method; format: functional; settings: 09-6, 18 h
Staphylococcus aureus [14] = assay: Antibacterial activity against 10^4 CFU Staphylococcus aureus ATCC 25923 after 18 hrs by CLSI agar dilution method; format: functional; settings: ATCC 25923, 18 h
Staphylococcus aureus [15] = assay: Antibacterial activity against 10^4 CFU methicillin-resistant Staphylococcus aureus 08-1 after 18 hrs by CLSI agar dilution method; format: functional; settings: 08-1, 18 h
Enterococcus faecium [16] = assay: Antibacterial activity against 10^4 CFU Enterococcus faecium 08-2 after 18 hrs by CLSI agar dilution method; format: functional; settings: 08-2, 18 h

| SMILES | MIC (Streptococcus pneumoniae) [µg/mL] | MIC (Pseudomonas aeruginosa [1]) [µg/mL] | MIC (Enterococcus faecium [2]) [µg/mL] | MIC (Klebsiella pneumoniae [3]) [µg/mL] | MIC (Escherichia coli [4]) [µg/mL] | MIC (Klebsiella pneumoniae [5]) [µg/mL] | MIC (Enterococcus faecalis [6]) [µg/mL] | MIC (Staphylococcus aureus [7]) [µg/mL] | MIC [8] [µg/mL] | MIC (Enterococcus faecalis [9]) [µg/mL] | MIC (Escherichia coli [10]) [µg/mL] | CC50 at 48 h [11] [µM] | MIC (Pseudomonas aeruginosa [12]) [µg/mL] | MIC [13] [µg/mL] | MIC (Staphylococcus aureus [14]) [µg/mL] | MIC (Staphylococcus aureus [15]) [µg/mL] | MIC (Enterococcus faecium [16]) [µg/mL] |
| --- | --- | --- | --- | --- | --- | --- | --- | --- | --- | --- | --- | --- | --- | --- | --- | --- | --- |
| CO/N=C1\CN(c2nc3c(cc2F)c(=O)c(C(=O)O)cn3C2CC2)CCC1(C)N (stereo unspecified) | 4 (≈ 9.92 µM) | 16 (≈ 39.7 µM) | 16 (≈ 39.7 µM) | 2 (≈ 4.96 µM) | 16 (≈ 39.7 µM) | 16 (≈ 39.7 µM) | 16 (≈ 39.7 µM) | 0.25 (≈ 0.62 µM) | 0.25 (≈ 0.62 µM) | 16 (≈ 39.7 µM) | 8 (≈ 19.8 µM) | 77.4 | 4 (≈ 9.92 µM) | 0.25 (≈ 0.62 µM) | 0.25 (≈ 0.62 µM) | 0.25 (≈ 0.62 µM) | 64 (≈ 159 µM) |
| CCO/N=C1\CN(c2nc3c(cc2F)c(=O)c(C(=O)O)cn3C2CC2)CCC1(C)N (stereo unspecified) | 0.25 (≈ 0.599 µM) | 2 (≈ 4.79 µM) | > 128 | > 128 | > 128 | > 128 | > 128 | 0.25 (≈ 0.599 µM) | 0.25 (≈ 0.599 µM) | > 128 | 128 (≈ 307 µM) | 300 | 8 (≈ 19.2 µM) | 0.25 (≈ 0.599 µM) | 0.125 (≈ 0.299 µM) | 0.25 (≈ 0.599 µM) | > 128 |
| CO/N=C1\CN(c2nc3c(cc2F)c(=O)c(C(=O)O)cn3-c2ccc(F)cc2F)CCC1(C)N (stereo unspecified) | 1 (≈ 2.1 µM) | 0.25 (≈ 0.526 µM) | > 128 | 64 (≈ 135 µM) | > 128 | 64 (≈ 135 µM) | 64 (≈ 135 µM) | 0.25 (≈ 0.526 µM) | 0.25 (≈ 0.526 µM) | 64 (≈ 135 µM) | 16 (≈ 33.7 µM) | 93 | 4 (≈ 8.41 µM) | 0.25 (≈ 0.526 µM) | 0.25 (≈ 0.526 µM) | 0.25 (≈ 0.526 µM) | > 128 |
| CCO/N=C1\CN(c2nc3c(cc2F)c(=O)c(C(=O)O)cn3-c2ccc(F)cc2F)CCC1(C)N (stereo unspecified) | 0.25 (≈ 0.511 µM) | 0.5 (≈ 1.02 µM) | > 128 | 32 (≈ 65.4 µM) | 32 (≈ 65.4 µM) | 32 (≈ 65.4 µM) | 32 (≈ 65.4 µM) | 0.25 (≈ 0.511 µM) | 0.25 (≈ 0.511 µM) | 8 (≈ 16.3 µM) | 16 (≈ 32.7 µM) | 128 | 4 (≈ 8.17 µM) | 0.25 (≈ 0.511 µM) | 0.25 (≈ 0.511 µM) | 2 (≈ 4.09 µM) | 64 (≈ 131 µM) |
| CCn1cc(C(=O)O)c(=O)c2cc(F)c(N3CCC(C)(N)/C(=N/OC)C3)c(F)c21 (stereo unspecified) | 0.25 (≈ 0.612 µM) | 4 (≈ 9.79 µM) | > 128 | 64 (≈ 157 µM) | > 128 | 32 (≈ 78.4 µM) | 64 (≈ 157 µM) | 0.25 (≈ 0.612 µM) | 0.25 (≈ 0.612 µM) | 32 (≈ 78.4 µM) | 128 (≈ 313 µM) | 433 | 4 (≈ 9.79 µM) | 0.25 (≈ 0.612 µM) | 0.5 (≈ 1.22 µM) | 0.25 (≈ 0.612 µM) | > 128 |
| CCO/N=C1\CN(c2c(F)cc3c(=O)c(C(=O)O)cn(CC)c3c2F)CCC1(C)N (stereo unspecified) | 0.25 (≈ 0.592 µM) | 64 (≈ 152 µM) | > 128 | > 128 | > 128 | > 128 | > 128 | 0.25 (≈ 0.592 µM) | 0.25 (≈ 0.592 µM) | 4 (≈ 9.47 µM) | > 128 | 592 | 4 (≈ 9.47 µM) | 0.25 (≈ 0.592 µM) | 0.25 (≈ 0.592 µM) | 0.25 (≈ 0.592 µM) | > 128 |
| CO/N=C1\CN(c2c(F)cc3c(=O)c(C(=O)O)cn(CCF)c3c2F)CCC1(C)N (stereo unspecified) | 2 (≈ 4.69 µM) | 0.5 (≈ 1.17 µM) | 128 (≈ 300 µM) | 32 (≈ 75 µM) | 32 (≈ 75 µM) | 16 (≈ 37.5 µM) | 32 (≈ 75 µM) | 0.25 (≈ 0.586 µM) | 0.25 (≈ 0.586 µM) | 128 (≈ 300 µM) | 32 (≈ 75 µM) | 36.6 | 2 (≈ 4.69 µM) | 0.25 (≈ 0.586 µM) | 0.125 (≈ 0.293 µM) | 0.25 (≈ 0.586 µM) | 32 (≈ 75 µM) |
| CCO/N=C1\CN(c2c(F)cc3c(=O)c(C(=O)O)cn(C4CC4)c3c2F)CCC1(C)N (stereo unspecified) | 4 (≈ 9.21 µM) | 4 (≈ 9.21 µM) | > 128 | > 128 | > 128 | 4 (≈ 9.21 µM) | > 128 | 0.5 (≈ 1.15 µM) | 0.5 (≈ 1.15 µM) | 4 (≈ 9.21 µM) | 128 (≈ 295 µM) | 288 | 8 (≈ 18.4 µM) | 0.5 (≈ 1.15 µM) | 0.5 (≈ 1.15 µM) | 0.5 (≈ 1.15 µM) | > 128 |
